For test [1], the system named is Rattus norvegicus. As to the kind of experiment: Compound was evaluated for its antiinflammatory activity in the cotton pellet induced granuloma(CPG) in normal rats at the dose 200 mg/kg p.o. The class given is functional. To be noted: route oral. In short, it runs like this:
(§1)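 Male Wistar rats (150–180 g), 7 per group. Two sterile 50 mg cotton pellets were implanted subcutaneously in the interscapular region under ether. Oral dosing in 0.5% methocel (10 mL/kg) daily for 6 days, starting 6 h after surgery. Animals were killed 24 h after the last dose; pellets with granuloma were dried 24 h at 80 °C. Percent inhibition versus vehicle controls.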

For test [2], the system named is Rattus norvegicus. As to the kind of experiment: Antiinflammatory activity measured as the percentage inhibition of edema in carrageenan induced rat paw after peroral administration of 200 mg/kg of compound. It counts as functional. To be noted: route oral. The method, boiled down:
(§2)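 Female Wistar rats (120–150 g), 10 per dose, dosed orally with an aqueous suspension in 0.5% methocel (10 mL/kg) 1 h before 0.05 mL of 1% carrageenin in saline was injected into the right hind paw aponeurosis. Paw volume was read plethysmographically at injection and 4 h later. Inhibition is given relative to vehicle controls. Screening dose 200 mg/kg; 100 mg/kg was tested when inhibition exceeded 30%. Student's t test.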
In general terms: In the carrageenan paw model, swelling and tenderness develop within hours.

For test [3], the system named is Rattus norvegicus. Briefly: Antiinflammatory activity was measured as the percentage inhibition of edema in carrageenan induced rat paw after peroral administration of 100 mg/kg of compound. To be noted: route oral. It counts as functional. The method, boiled down: as §2
For test [4], the species on record is Rattus norvegicus. Briefly: Compound was evaluated for its gastroulcerogenic effect with respect to treated and control groups. Treated and control groups are not statistically different when the index is <1; P<0.05. The class given is functional.
The species entered for test [5] is Rattus norvegicus. As to the kind of experiment: Compound was evaluated for its analgesic activity by Randall-Selitto test in comparison with that of Aspirine. It counts as functional. In short, it runs like this: (§3)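 Randall–Selitto pain threshold, measured on the inflamed right hind paw of male Wistar rats (170–200 g), 10 per dose. Edema was induced with 0.1 mL of 20% yeast suspension in saline. Oral dosing in 0.5% methocel (10 mL/kg), highest dose one-fifth of LD50, then scaling down through 100, 50, 20, 10, 5 and 2 mg/kg. Threshold read before dosing, then hourly for 6 h. Potency expressed relative to aspirin = 1.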

The species named for test [6] is Rattus norvegicus. Briefly: Compound was evaluated for its antipyretic activity by antipyresis effect in comparison with that of Aspirin. It counts as functional. The method, boiled down: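 Male Sprague-Dawley rats (120–150 g), 6 per dose, starved 18 h and kept at 24 °C; rats above 38 °C were excluded. Fever was induced by subcutaneous 1 mL of filtered 5% peptone preincubated 48 h at 37 °C. Oral doses as in the analgesic test (top dose one-fifth of LD50, stepping down). Rectal thermocouple readings from 4 h after injection, then hourly for 4 h. Activity relative to aspirin = 1.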

The test system of test [7] is Rattus norvegicus. Briefly: (§4) Compound was evaluated for its antiinflammatory activity by adjuvant-induced polyarthritis test in rats at a dosage of 200 mg/kg administered orally. It counts as functional. The settings on record: route oral. In short, it runs like this:
(§5)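 Female Wistar rats (130–150 g), 8 per dose. Killed Mycobacterium butyricum (0.6 mg in 0.1 mL mineral oil) was injected into the right hind plantar aponeurosis. Oral dosing in 0.5% methocel, once daily, curative scheme from day 14 to day 27. Read-outs: percent change in hind-paw volume versus controls; Newbould 0–4 lesion scores for front paws, tail and ears; plasma inflammation units by nephelometric turbidity before and after 30 min at 56 °C on day 27.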

Test [8] deals with Rattus norvegicus. As to the kind of experiment: Compound was evaluated for its antiinflammatory activity in the cotton pellet induced granuloma (CPG) in normal rats at the dose 200 mg/kg p.o. To be noted: route oral. It counts as functional. In short, it runs like this: as §1
Test [9] deals with Rattus norvegicus. Described as §4. To be noted: route oral. Details: unit not given beside the values. The class given is functional. The method, boiled down: as §5
Test [10] relates to Rattus norvegicus. Briefly: Compound was evaluated for its gastroulcerogenic effect in rats at a peroral dose of 200 mg/kg, P<0.05. To be noted: route oral. It counts as functional.
Test [11] is filed under the species Rattus norvegicus. Briefly: Compound was evaluated for its analgesic activity by Randall-Selitto test in comparison with that of Aspirin. It counts as functional. In short, it runs like this:
as §3

For test [12], the system named is Rattus norvegicus. As to the kind of experiment: Compound was evaluated for its antiinflammatory activity in the cotton pellet induced granuloma(CPG) in normal rats at the dose 50 mg/kg p.o. It counts as functional. To be noted: route oral. In short, it runs like this:
as §1

Test [13] deals with Rattus norvegicus. As to the kind of experiment: Compound was evaluated for its antiinflammatory activity by adjuvant-induced polyarthritis test in rats at a dosage of 1 mg/kg administered orally. It counts as functional. The settings on record: route oral. In short, it runs like this: as §5
The test system of test [14] is Rattus norvegicus. Briefly: Compound was evaluated for its antiinflammatory activity in the cotton pellet induced granuloma(CPG) in normal rats at the dose 3 mg/kg p.o. To be noted: po, read-out: Inhibition.
For test [15], the system named is Rattus norvegicus. Briefly: Compound was evaluated for its antiinflammatory activity by adjuvant-induced polyarthritis test in rats at a dosage of 50 mg/kg administered orally. It counts as functional. The settings on record: route oral. In short, it runs like this:
as §5

As to `Cn1c(-c2ccccc2)nc2c3ccccc3ccc21`, the inhibition in vivo at 200 mg/kg in the test with Rattus norvegicus [1] amounted to 24%; in the test on Rattus norvegicus [2] it was 42%. In the test with Rattus norvegicus [3], this compound displayed an inhibition in vivo at 100 mg/kg of 37%. In addition, the Ulcerogenic index in the test filed under Rattus norvegicus [4] came to 0.33. Besides, the Activity is given as 0.9 in the test listed under Rattus norvegicus [5] and 9.1 in the test listed under Rattus norvegicus [6].
On to `COc1ccc(-c2nc3c4ccccc4ccc3n2C)cc1`, for which the Arthritis scores with Rattus norvegicus [7] turned out to be 40. Besides, the Inflammation units with Rattus norvegicus [7] amounted to 46. In addition, the results for the inhibition in vivo at 200 mg/kg in the test on Rattus norvegicus [2] and with Rattus norvegicus [8] were 53% and 40%, respectively. Moreover, the inhibition in vivo at 100 mg/kg in the test with Rattus norvegicus [3] was determined as 41%. In the test with Rattus norvegicus [9], the “Mean volume of hind paws” value is 33. This compound returned a Ulcerogenic index with Rattus norvegicus [10] of 0.31. For the same compound, the values for the Activity in the test filed under Rattus norvegicus [6] and in the test filed under Rattus norvegicus [11] were 1 and 1.2, respectively.
In the test on Rattus norvegicus [10], `CC(=O)Oc1ccccc1C(=O)O` [ASPIRIN] yielded a Ulcerogenic index of 1.6. The Activity in the test listed under Rattus norvegicus [5] and in the test listed under Rattus norvegicus [6] was 1 each time. In the test with Rattus norvegicus [12], this compound gave an inhibition in vivo at 50 mg/kg of 24%.
`COc1ccc2c(c1)c(CC(=O)O)c(C)n2C(=O)c1ccc(Cl)cc1` [INDOMETHACIN]: in the test with Rattus norvegicus [13], the Arthritis scores is listed as 65, the Inflammation units is recorded as 82 and the “Mean volume of hind paws” value turned out to be 52. In the test with Rattus norvegicus [10], this compound registered a Ulcerogenic index of 1.5. Also, in the test with Rattus norvegicus [14], the inhibition in vivo at 3 mg/kg stood at 41%. This compound also came in with an Activity in the test listed under Rattus norvegicus [5] of 34. The compound also had an Activity in the test filed under Rattus norvegicus [6] of 15.4.
In the test with Rattus norvegicus [10], `CCCCC1C(=O)N(c2ccccc2)N(c2ccccc2)C1=O` [PHENYLBUTAZONE] gave a Ulcerogenic index of 1.4. Moreover, in the test on Rattus norvegicus [15], the Arthritis scores came out at 58, the Inflammation units stood at 68 and the “Mean volume of hind paws” value is reported as 45. The same compound returned an Activity in the test filed under Rattus norvegicus [5] of 6.5. In the test listed under Rattus norvegicus [6], this compound registered an Activity of 4. Further, the inhibition in vivo at 50 mg/kg in the test with Rattus norvegicus [12] amounted to 38%.

Source of the values: ChEMBL document CHEMBL1122649, “3-Alkyl-2-aryl-3H-naphth[1,2-d]imidazoles, a novel class of nonacidic antiinflammatory agents” (J Med Chem, 1984).
